From ChEMBL document CHEMBL3259520, “Structure-activity relationships studies of quinoxalinone derivatives as aldose reductase inhibitors” (Eur J Med Chem, 2014)

Key:
[1] = target: Aldo-keto reductase family 1 member B1 (Rattus norvegicus) (UniProt P07943); assay: Inhibition of Wistar rat eye lens aldose reductase-2 using D-L glyceraldehyde as substrate assessed as oxidation of NADPH at 10 uM preincubated for 10 mins followed by substrate addition measured for 4 mins by spectrophotometric analysis relative to control
In short: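 ALR2 was taken from Wistar rat lens homogenate. It was fractionated with ammonium sulfate (40% and 50% supernatants, then a 75% cut), dissolved in 0.05 M NaCl, dialyzed and stored at −20 °C. The 1 mL assay ran at 30 °C with 0.10 mM NADPH solution, 0.1 M sodium phosphate pH 6.2 and D,L-glyceraldehyde substrate. Compounds were in DMSO diluted with water, 10^-5 M final, with a substrate-free blank rate subtracted.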

[2] = system: Aldehyde reductase AKR1A1 (Rattus norvegicus); assay: Inhibition of Wistar rat kidney aldehyde reductase-1 using D-glucuronate as substrate assessed as oxidation of NADPH at 10 uM preincubated for 10 mins followed by substrate addition measured for 4 mins by spectrophotometric analysis relative to control
[3] = target: Aldo-keto reductase family 1 member B1 (Rattus norvegicus, UniProt P07943); assay: Inhibition of Wistar rat eye lens aldose reductase-2 using D-L glyceraldehyde as substrate assessed as oxidation of NADPH preincubated for 10 mins followed by substrate addition measured for 4 mins by spectrophotometric analysis

| SMILES | inhibition [1] | inhibition [2] | IC50 [3] |
| --- | --- | --- | --- |
| O=C(O)Cn1c(=O)c(/C=C/c2ccc(F)cc2)nc2cc([N+](=O)[O-])ccc21 | – | 25% | 362 nM |
| O=C(O)Cn1c(=O)c(CCc2ccc(F)cc2)nc2ccccc21 | – | 40% | 1140 nM |
| COc1ccc(N2CCN(c3nc4ccccc4n(CC(=O)O)c3=O)CC2)cc1 | – | 48% | 7530 nM |
| O=C(O)Cn1c(=O)c(Nc2ccc(F)cc2F)nc2cc([N+](=O)[O-])ccc21 | – | 41% | 283 nM |
| O=C(O)Cn1c(=O)c(CCc2ccccc2)nc2ccccc21 | – | 22% | 143 nM |
| CC(C)(C)NC(=O)/C=C/c1nc2ccccc2n(CC(=O)O)c1=O | – | 25% | 1860 nM |
| O=C(O)Cn1c(=O)c(/C=C/c2ccccc2)nc2ccc(Cl)cc21 | – | 35% | 3880 nM |
| O=C(O)Cn1c(=O)c(/C=C/c2ccc(F)cc2)nc2ccccc21 | – | 47% | 1430 nM |
| O=C(O)Cn1c(=O)c(/C=C/c2ccc(F)cc2)nc2cc(Cl)ccc21 | – | 25% | 660 nM |

Other lines, results leading:

| inhibition [1] | inhibition [2] | IC50 [3] | SMILES |
| --- | --- | --- | --- |
| 42.9% | – | – | O=c1c(N2CCN(c3cccc(C(F)(F)F)c3)CC2)nc2ccccc2n1Cc1ccc([N+](=O)[O-])cc1 |
| 36.2% | – | – | CC(C)(C)NC(=O)/C=C/c1nc2ccccc2n(Cc2ccc([N+](=O)[O-])cc2)c1=O |
| 24% | – | – | O=c1c(/C=C/c2ccc(F)cc2)nc2ccccc2n1Cc1ccc([N+](=O)[O-])cc1 |
| 26% | – | – | COc1ccc(N2CCN(c3nc4ccccc4n(Cc4ccc([N+](=O)[O-])cc4)c3=O)CC2)cc1 |
| 30% | – | – | O=c1c(/C=C/c2ccccc2)nc2ccccc2n1Cc1ccc([N+](=O)[O-])cc1 |
| – | 32% | 820 nM | O=C(O)Cn1c(=O)c(/C=C/c2ccccc2)nc2ccccc21 |
| 23% | – | – | O=c1c(N2CCN(CCN3CCOCC3)CC2)nc2ccccc2n1Cc1ccc([N+](=O)[O-])cc1 |
| 32% | – | – | O=c1c(-c2csc3ccccc23)nc2ccccc2n1Cc1ccc([N+](=O)[O-])cc1 |
| 24% | – | – | O=c1c(N2CCN(c3cnccn3)CC2)nc2ccccc2n1Cc1ccc([N+](=O)[O-])cc1 |
